In publication PMC9041536 (RSC Advances, 2021):

Columns and labels:
[1] = test system: human lung carcinoma (A-549); test: SRB cytotoxicity assay, A-549; assay type: cell-based; settings: A549, 72 h, read-out: Cytotoxicity (IC50) A-549
[2] = test system: human mammary gland adenocarcinoma (MDA-MB-231); test: SRB cytotoxicity assay, MDA-MB-231; assay type: cell-based; settings: MDA-MB-231, 72 h, read-out: Cytotoxicity (IC50) MDA-MB-231
[3] = test system: human neuroblastoma (SH-SY5Y); test: SRB cytotoxicity assay, SH-SY5Y; assay type: cell-based; settings: for IC50: Homo sapiens, SH-SY5Y, 72 h, read-out: Cytotoxicity (IC50) SH-SY5Y
[4] = test system: human squamous cell carcinoma (FaDu); test: SRB cytotoxicity assay, FaDu; assay type: cell-based; settings: 72 h, read-out: Cytotoxicity (IC50) FaDu
[5] = test system: human colorectal adenocarcinoma (HT-29); test: SRB cytotoxicity assay, HT-29; assay type: cell-based; settings: HT-29, 72 h, read-out: Cytotoxicity (IC50) HT-29
[6] = test system: human intrahepatic cholangiocarcinoma (KKU-M213); test: SRB cytotoxicity assay, KKU-M213; assay type: cell-based; settings: KKU-M213, 72 h, read-out: Cytotoxicity (IC50) KKU-M213
[7] = SRB cytotoxicity assay, normal cell line CL; assay type: cell-based; settings: human, CL cells (normal liver hepatic cell line)
[8] = test system: six cancer cell lines, KKU-M213, FaDu, HT-29, MDA-MB-231, A-549, and SH-SY5Y; test: SRB cytotoxicity assay, all tested cancer cell lines; assay type: cell-based, human; settings: for Cytotoxicity (in words): under tested concentrations (0.1–50 μM)
In short: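 Sulforhodamine B assay, slightly modified, with ellipticine as positive control. Compounds were in 10% DMSO and tested over 0.1–50 μM. Cells exposed for 72 h at 37 °C, 5% CO2, humidified. Fixed with 10% TCA, stained with 0.4% SRB, unbound dye washed off with 1% acetic acid, bound dye solubilised in 10 mM Tris base (pH 10.5). A510 read. IC50 is the concentration giving 50% growth inhibition.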

[9] = test system: P. aeruginosa (ATCC 27853); test: Agar well diffusion method, P. aeruginosa; assay type: cell-based; settings: Pseudomonas aeruginosa, ATCC27853, read-out: zone of inhibition P. aeruginosa
In short: (§1)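 Bacteria swabbed onto Mueller–Hinton agar, then 6 mm wells cut with a sterile cork borer. Each well received 20 µL of test compound dissolved in DMSO at 5 mg mL−1. Plates held 30 min in a refrigerator for diffusion, then incubated at 37 °C for 16–20 h. Inhibition zone measured in mm. Negative control: 10% DMSO.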

[10] = test system: E. coli (ATCC 25922); test: Agar well diffusion method, E. coli; assay type: cell-based; settings: Escherichia coli, ATCC25922, read-out: zone of inhibition E. coli
In short: as §1

[11] = test system: S. aureus (ATCC 25923); test: Agar well diffusion method, S. aureus; assay type: cell-based; settings: Staphylococcus aureus, ATCC25923, read-out: zone of inhibition S. aureus
In short: as §1

SMILES | IC50 [1] | IC50 [2] | IC50 [3] | IC50 [4] | IC50 [5] | IC50 [6] | IC50 at 72 h [7] | Selectivity Index (SI) SH-SY5Y ([3]; ratio of IC50 on normal cell (CL) divided by that on cancer cell) | Cytotoxicity (in words) [8] | IC50 ([8]; Homo sapiens, read-out: IC50 on all tested cancer cell lines) | zone of inhibition at 5 µg/mL [9] | zone of inhibition at 5 µg/mL [10] | zone of inhibition at 5 µg/mL [11]
CCCC(=O)Oc1c(C)c(O)c(C(=O)/C=C/c2ccccc2)c(OC)c1C [Compound 2a, 2′-Hydroxy-4′-butyryloxy-6′-methoxy-3′,5′-dimethylchalcone] | > 50 µM | 38.2 µM | 27.6 µM | 31.2 µM | 35.8 µM | 30.1 µM | 32.8 µM | – | – | – | – | – | –
CCCCCC(=O)Oc1c(C)c(O)c(C(=O)/C=C/c2ccccc2)c(OC)c1C [Compound 2b, 2′-Hydroxy-4′-caproyloxy-6′-methoxy-3′,5′-dimethylchalcone] | 24.8 µM | 18.1 µM | 5.2 µM | 18.9 µM | 26.6 µM | 21.3 µM | 23.5 µM | 4.53 | – | – | – | – | –
CCCCCCCC(=O)Oc1c(C)c(O)c(C(=O)/C=C/c2ccccc2)c(OC)c1C [Compound 2c, 2′-Hydroxy-4′-capryloyloxy-6′-methoxy-3′,5′-dimethylchalcone] | > 50 µM | 25.9 µM | 18 µM | 20.6 µM | 26.6 µM | 24.4 µM | 25.2 µM | – | – | – | – | – | –
CCCCCCCCCC(=O)Oc1c(C)c(O)c(C(=O)/C=C/c2ccccc2)c(OC)c1C [Compound 2d, 2′-Hydroxy-4′-caprinoyloxy-6′-methoxy-3′,5′-dimethylchalcone] | > 50 µM | 36.7 µM | 24.8 µM | 34.7 µM | > 50 µM | > 50 µM | 41.9 µM | – | – | – | – | – | –
COc1c(C)c(OC(C)=O)c(C)c(O)c1C(=O)/C=C/c1ccccc1 [Compound 2f, 2′-Hydroxy-4′-acetyloxy-6′-methoxy-3′,5′-dimethylchalcone] | > 50 µM | 40.3 µM | 28.6 µM | 36.5 µM | 38.6 µM | 43 µM | 31 µM | – | – | – | – | – | –
COc1c(C)c(OCc2ccccc2)c(C)c(O)c1C(=O)/C=C/c1ccccc1 [Compound 2h, 2′-Hydroxy-4′-benzyloxy-6′-methoxy-3′,5′-dimethylchalcone] | 9.99 µM | 26.9 µM | 16.4 µM | 14 µM | 27.5 µM | 23.2 µM | 22.6 µM | – | – | – | – | – | –
C=CCOc1c(C)c(O)c(C(=O)/C=C/c2ccccc2)c(OC)c1C [Compound 2i, 2′-Hydroxy-4′-allyloxy-6′-methoxy-3′,5′-dimethylchalcone] | 36.7 µM | 39.1 µM | 28.2 µM | 29 µM | 34.6 µM | 31.3 µM | 31.7 µM | – | – | – | – | – | –
COc1c(C)c(OC(=O)c2ccccc2)c(C)c(O)c1C(=O)/C=C/c1ccccc1 [Compound 2k, 2′-Hydroxy-4′-benzoyloxy-6′-methoxy-3′,5′-dimethylchalcone] | 41.3 µM | > 50 µM | 20.2 µM | 37.9 µM | 32.5 µM | > 50 µM | > 50 µM | – | – | – | – | – | –
COc1c(C)c(OC(=O)c2ccc(C)cc2)c(C)c(O)c1C(=O)/C=C/c1ccccc1 [Compound 2l, 2′-Hydroxy-4′-(p-toluoyloxy)-6′-methoxy-3′,5′-dimethylchalcone] | 22.4 µM | 25.1 µM | 15.6 µM | 22.1 µM | 26.8 µM | 28.9 µM | 25.4 µM | – | – | – | – | – | –
COc1c(C)c(OS(=O)(=O)c2ccc3ccccc3c2)c(C)c(O)c1C(=O)/C=C/c1ccccc1 [Compound 2n, 2′-Hydroxy-4′-(2-naphthalenesulfonyl)oxy-6′-methoxy-3′,5′-dimethylchalcone] | > 50 µM | 39.8 µM | 16.4 µM | 21.1 µM | 24.7 µM | 27.8 µM | 30.4 µM | – | – | – | – | – | –
COc1c(C)c(OC(C)=O)c(C)c(OC(C)=O)c1C(=O)/C=C/c1ccccc1 [Compound 5f, 2′,4′-Diacetyloxy-6′-methoxy-3′,5′-dimethylchalcone] | 15.4 µM | 29.8 µM | 18.8 µM | 33.6 µM | 36.5 µM | 28 µM | 27.4 µM | – | poor cytotoxicity | – | – | – | –
COc1c(C)c(OC)c(C(=O)/C=C/c2ccccc2)c(OC)c1C [Compound 5g, 2′,4′,6′-Trimethoxy-3′,5′-dimethylchalcone] | 22.7 µM | 29.8 µM | 12.6 µM | 19.3 µM | 21.9 µM | 23.5 µM | 18.7 µM | – | moderate cytotoxicity | 12.6 to 29.8 µM | – | – | –
COc1c(C)c(O)c(C)c(O)c1C(=O)/C=C/c1ccccc1 [DMC, 2′,4′-Dihydroxy-6′-methoxy-3′,5′-dimethylchalcone] | 19.9 µM | 37.6 µM | 13.1 µM | 37.6 µM | 38.6 µM | 29.4 µM | 15.6 µM | – | – | – | 8 mm | 8 mm | 9 mm
Cc1c2ccncc2c(C)c2c1[nH]c1ccccc12 [Ellipticine, reference compound] | 1.14 µM | 2.8 µM | 2.64 µM | 2.03 µM | 2.15 µM | 2.4 µM | 2.07 µM | – | – | – | – | – | –
